Test results from ChEMBL document CHEMBL1155787, “Synthesis and biological evaluation of new disubstituted analogues of 6-methoxy-3-(3',4',5'-trimethoxybenzoyl)-1H-indole (BPR0L075), as potential antivascular agents” (Bioorg Med Chem, 2008).
Active and inactive are the calls of the source. The rule behind the calls is not given here.

System: EA.hy 926
Test: Induction of morphological changes in human EA.hy 926 cells assessed as rounding up after 2 hrs
Assay type: functional
Conditions: not given
Outline: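 EA.hy 926 cells (HUVEC–A549 fusion line) grown in DMEM with 2 mM glutamine, 10% FBS and penicillin/streptomycin at 37 °C, 5% CO2. Plated at 5000 cells/well and exposed in triplicate to 10-fold dilutions for 2 h. Solvent control was 1% DMSO. Wells photographed at the centre. Value is the lowest concentration at which rounding up was seen.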

| SMILES | Activity |
| --- | --- |
| COc1cc(C(=O)c2c[nH]c3c(OS(C)(=O)=O)c(OC)ccc23)cc(OC)c1OC | 0.013 µM |
| COc1cc2c(c(OC)c1OC)-c1ccc(OC)c(=O)cc1[C@@H](NC(C)=O)CC2 [COLCHICINE] | 0.003 µM |
| COc1cc2c(C(=O)c3cc(OC)c(OC)c(OC)c3)cn(S(=O)(=O)c3ccccc3)c2cc1OS(C)(=O)=O | 1.3 µM |
| COc1cc2c(C(=O)c3cc(OC)c(OC)c(OC)c3)c[nH]c2cc1OS(C)(=O)=O | 28.71 µM |
| COc1ccc2c(C(=O)c3cc(OC)c(OC)c(OC)c3)c[nH]c2c1 | 0.007 µM |
| COc1ccc(/C=C\c2cc(OC)c(OC)c(OC)c2)cc1O [COMBRETASTATIN A4] | 0.008 µM |
| COc1cc2c(C(=O)c3cc(OC)c(OC)c(OC)c3)c[nH]c2cc1O | 8.74 µM |
| COc1cc2c(cc1OS(C)(=O)=O)c(C(=O)c1cc(OC)c(OC)c(OC)c1)cn2S(=O)(=O)c1ccccc1 | 10.86 µM |
| COc1cc2[nH]cc(C(=O)c3cc(OC)c(OC)c(OC)c3)c2cc1OS(C)(=O)=O | 14.35 µM |

System: B16
Test: Cytotoxicity against mouse B16 cells assessed as cell viability after 48 hrs by MTT test
Assay type: functional, cell-based
Conditions: B16, 48 h
Outline: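 Murine B16 melanoma cells grown in DMEM with 2 mM L-glutamine, 10% FBS and penicillin/streptomycin at 37 °C, 5% CO2. Cells plated at 5000/well. After 24 h, compound added in triplicate at final 0.25 ng/mL to 25 µg/mL in 10-fold dilutions (DMSO stock, 1% DMSO controls). IC50 from 3–7 independent triplicate experiments.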

| SMILES | IC50 |
| --- | --- |
| COc1cc(C(=O)c2c[nH]c3c(OS(C)(=O)=O)c(OC)ccc23)cc(OC)c1OC | 170 nM |
| COc1cc2c(c(OC)c1OC)-c1ccc(OC)c(=O)cc1[C@@H](NC(C)=O)CC2 [COLCHICINE] | 31 nM |
| COc1cc2c(C(=O)c3cc(OC)c(OC)c(OC)c3)cn(S(=O)(=O)c3ccccc3)c2cc1OS(C)(=O)=O | 3140 nM |
| COc1cc2c(C(=O)c3cc(OC)c(OC)c(OC)c3)c[nH]c2cc1OS(C)(=O)=O | 32400 nM |
| COc1ccc2c(C(=O)c3cc(OC)c(OC)c(OC)c3)c[nH]c2c1 | 13 nM |
| COc1ccc(/C=C\c2cc(OC)c(OC)c(OC)c2)cc1O [COMBRETASTATIN A4] | 3 nM |
| COc1cc2c(C(=O)c3cc(OC)c(OC)c(OC)c3)c[nH]c2cc1O | 5070 nM |
| COc1cc2c(cc1OS(C)(=O)=O)c(C(=O)c1cc(OC)c(OC)c(OC)c1)cn2S(=O)(=O)c1ccccc1 | 3290 nM |
| COc1cc2[nH]cc(C(=O)c3cc(OC)c(OC)c(OC)c3)c2cc1OS(C)(=O)=O | 13700 nM |

Species on record: Bos taurus
Test: Ratio of IC50 of drug to IC50 of colchicine for calf brain tubulin polymerization
Conditions: not given
Outline: (§1)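 Calf brain tubulin purified by three assembly–disassembly cycles, used at a final 2–3 mg/mL in pH 6.6 buffer (0.1 M MES, 0.5 mM MgCl2, 2 mM EGTA, 1 mM GTP). Assembly followed by turbidity at 400 nm at 37 °C.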

| SMILES | Ratio IC50 | Activity |
| --- | --- | --- |
| COc1cc(C(=O)c2c[nH]c3c(OS(C)(=O)=O)c(OC)ccc23)cc(OC)c1OC | 2.7 | – |
| COc1cc2c(C(=O)c3cc(OC)c(OC)c(OC)c3)cn(S(=O)(=O)c3ccccc3)c2cc1OS(C)(=O)=O | 18 | – |
| COc1cc2c(C(=O)c3cc(OC)c(OC)c(OC)c3)c[nH]c2cc1OS(C)(=O)=O | – | inactive |
| COc1ccc2c(C(=O)c3cc(OC)c(OC)c(OC)c3)c[nH]c2c1 | 0.4 | – |
| COc1ccc(/C=C\c2cc(OC)c(OC)c(OC)c2)cc1O [COMBRETASTATIN A4] | 0.7 | – |
| COc1cc2c(C(=O)c3cc(OC)c(OC)c(OC)c3)c[nH]c2cc1O | 12 | – |
| COc1cc2c(cc1OS(C)(=O)=O)c(C(=O)c1cc(OC)c(OC)c(OC)c1)cn2S(=O)(=O)c1ccccc1 | 15 | – |
| COc1cc2[nH]cc(C(=O)c3cc(OC)c(OC)c(OC)c3)c2cc1OS(C)(=O)=O | – | inactive |

System: not listed separately
Test: Inhibition of tubulin polymerization
Conditions: not given
Outline: as §1

| SMILES | IC50 |
| --- | --- |
| COc1ccc2c(C(=O)c3cc(OC)c(OC)c(OC)c3)c[nH]c2c1 | 2800 nM |
| COc1ccc(/C=C\c2cc(OC)c(OC)c(OC)c2)cc1O [COMBRETASTATIN A4] | 2200 nM |
